Source: PMC7058367 (Biochemical pharmacology, 2018)
Where two headings read alike, the source gives them in different places.

Assays:
[1] = test system: GluN1 CTD in neurons expressing GluN1-GFP, GluN2A and GluN1-mCherry; assay: CTD-FRET; type: cell-based, rat; conditions: 75 µM compound, absence of agonists, imaged 10 min after application (Fig. 8)
Summary of the method: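 Rat primary hippocampal neurons were transfected at DIV 7-10 with ~2 µg total DNA (GluN1-GFP, GluN2A, GluN1-mCherry) by lipofection and imaged at 16-18 DIV in 0.87x HBSS, 5 mM HEPES, 1 mM glucose, 2.5 mM MgCl2, 0.5 mM CaCl2. Baseline and 10 min post-compound two-photon FLIM images were taken, each neuron imaged twice, compounds interleaved. Lifetimes were fit single-exponential and analysed blind; two preparations pooled.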

GluN1/GluN2A receptors = GluN1/GluN2A receptors (Rattus norvegicus, UniProt P35439+Q00959); type: cell-based
Summary of the method: (§1)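 Xenopus laevis oocytes were injected with GluN1a:GluN2 RNA at a 1:3 molar ratio (15-30 ng total; 10-20-fold more for CTD-deleted subunits) and kept in ND-96 at 17 °C for 1-5 days. TEVC was run at -60 mV in 116 mM NaCl, 2 mM KCl, 0.3 mM BaCl2, 5 mM HEPES, pH 7.4. […] Full-length controls came from the same batch and day; mean ± s.e.m.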

[2] = target: GluN1/GluN2B^ΔCTD receptors (Rattus norvegicus, UniProt P35439+Q00960); type: cell-based; conditions: 50 µM compound; 10 µM L-glutamate/10 µM glycine (Fig. 1C)
[3] = target: GluN1^ΔCTD/GluN2D receptors (Rattus norvegicus, UniProt P35439+Q62645); type: cell-based; conditions: 50 µM compound; 10 µM L-glutamate/10 µM glycine (Fig. 1D)
Summary of the method: (§2)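 Xenopus laevis oocytes were injected with GluN1a and GluN2 RNA at a 1:3 molar ratio. The CTD was removed by a stop codon at GluN1 838K or GluN2C 855K, and 10-20-fold more RNA than wild type was injected. Oocytes were kept in ND-96 at 17 °C for 1-5 days. TEVC was run at -60 mV in Ba2+ buffer (pH 7.4). […] Full-length receptors were run alternately on the same day and oocyte batch. Values are mean ± s.e.m.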

[4] = target: GluN1/GluN2D^ΔCTD receptors (Rattus norvegicus, UniProt P35439+Q62645); type: cell-based; conditions: 50 µM compound; 10 µM L-glutamate/10 µM glycine (Fig. 1C)
[5] = test system: GluN1/GluN2D^ΔCTD receptors; type: cell-based, rat; conditions: 50 µM compound; compared to wildtype
[6] = target: GluN1^ΔCTD/GluN2A receptors (Rattus norvegicus, UniProt P35439+Q00959); type: cell-based; conditions: 50 µM compound; 10 µM L-glutamate/10 µM glycine (Fig. 1D)
Summary of the method: as §1

GluN1/GluN2B receptors = GluN1/GluN2B receptors (Rattus norvegicus, UniProt P35439+Q00960); type: cell-based
[7] = target: GluN1^ΔCTD/GluN2C receptors (Rattus norvegicus, UniProt P35439+Q00961); type: cell-based; conditions: 50 µM compound; 10 µM L-glutamate/10 µM glycine (Fig. 1D)
Summary of the method: as §1

GluN1/GluN2C receptors = GluN1/GluN2C receptors (Rattus norvegicus, UniProt P35439+Q00961); type: cell-based; conditions: 5 mM EGTA injected vs controls (Fig. 6C, G)
Summary of the method: (§3)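 Oocytes expressed wild-type GluN1a/GluN2 receptors from 15-30 ng RNA (1:3 molar) and were held in ND-96 at 17 °C for 1-5 days. For Ca2+ chelation, 5 mM EGTA (50 nL) was injected 1-2 h before recording, with uninjected and water-injected oocytes as controls. TEVC was run at -60 mV in 116 mM NaCl, 2 mM KCl, 0.3 mM BaCl2, 5 mM HEPES (pH 7.4). […] Values are mean ± s.e.m.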

[8] = target: GluN1/GluN2A^ΔCTD receptors (Rattus norvegicus, UniProt P35439+Q00959); type: cell-based
Summary of the method: as §1

[9] = target: GluN1/GluN2C^ΔCTD receptors (Rattus norvegicus, UniProt P35439+Q00961); assay: Two-electrode voltage clamp of GluN2C CTD-deleted receptors; type: cell-based; conditions: 50 µM compound; 10 µM L-glutamate/10 µM glycine (Fig. 1B,C)
Summary of the method: as §2

GluN1/GluN2D receptors = GluN1/GluN2D receptors (Rattus norvegicus, UniProt P35439+Q62645); type: cell-based; conditions: 5 mM EGTA injected vs controls (Fig. 6D, H)
Summary of the method: as §3

[10] = target: GluN1^ΔCTD/GluN2B receptors (Rattus norvegicus, UniProt P35439+Q00960); type: cell-based; conditions: 50 µM compound; 10 µM L-glutamate/10 µM glycine (Fig. 1D)
Summary of the method: as §1

[11] = 2 µM PMA for 10 minutes, 50 µM UBP684, 100 µM PS (Fig. 7E, F)
[12] = 10 µM FSK and 1 mM IBMX for 10 minutes, 50 µM UBP684, 100 µM PS (Fig. 7B, C)
[13] = 50 µM compound, control media for U73122 experiment (Fig. 6I)

Chain of GluN1^ΔCTD/GluN2D receptors (Q62645 28-1323, stated change not applied, other chains not shown): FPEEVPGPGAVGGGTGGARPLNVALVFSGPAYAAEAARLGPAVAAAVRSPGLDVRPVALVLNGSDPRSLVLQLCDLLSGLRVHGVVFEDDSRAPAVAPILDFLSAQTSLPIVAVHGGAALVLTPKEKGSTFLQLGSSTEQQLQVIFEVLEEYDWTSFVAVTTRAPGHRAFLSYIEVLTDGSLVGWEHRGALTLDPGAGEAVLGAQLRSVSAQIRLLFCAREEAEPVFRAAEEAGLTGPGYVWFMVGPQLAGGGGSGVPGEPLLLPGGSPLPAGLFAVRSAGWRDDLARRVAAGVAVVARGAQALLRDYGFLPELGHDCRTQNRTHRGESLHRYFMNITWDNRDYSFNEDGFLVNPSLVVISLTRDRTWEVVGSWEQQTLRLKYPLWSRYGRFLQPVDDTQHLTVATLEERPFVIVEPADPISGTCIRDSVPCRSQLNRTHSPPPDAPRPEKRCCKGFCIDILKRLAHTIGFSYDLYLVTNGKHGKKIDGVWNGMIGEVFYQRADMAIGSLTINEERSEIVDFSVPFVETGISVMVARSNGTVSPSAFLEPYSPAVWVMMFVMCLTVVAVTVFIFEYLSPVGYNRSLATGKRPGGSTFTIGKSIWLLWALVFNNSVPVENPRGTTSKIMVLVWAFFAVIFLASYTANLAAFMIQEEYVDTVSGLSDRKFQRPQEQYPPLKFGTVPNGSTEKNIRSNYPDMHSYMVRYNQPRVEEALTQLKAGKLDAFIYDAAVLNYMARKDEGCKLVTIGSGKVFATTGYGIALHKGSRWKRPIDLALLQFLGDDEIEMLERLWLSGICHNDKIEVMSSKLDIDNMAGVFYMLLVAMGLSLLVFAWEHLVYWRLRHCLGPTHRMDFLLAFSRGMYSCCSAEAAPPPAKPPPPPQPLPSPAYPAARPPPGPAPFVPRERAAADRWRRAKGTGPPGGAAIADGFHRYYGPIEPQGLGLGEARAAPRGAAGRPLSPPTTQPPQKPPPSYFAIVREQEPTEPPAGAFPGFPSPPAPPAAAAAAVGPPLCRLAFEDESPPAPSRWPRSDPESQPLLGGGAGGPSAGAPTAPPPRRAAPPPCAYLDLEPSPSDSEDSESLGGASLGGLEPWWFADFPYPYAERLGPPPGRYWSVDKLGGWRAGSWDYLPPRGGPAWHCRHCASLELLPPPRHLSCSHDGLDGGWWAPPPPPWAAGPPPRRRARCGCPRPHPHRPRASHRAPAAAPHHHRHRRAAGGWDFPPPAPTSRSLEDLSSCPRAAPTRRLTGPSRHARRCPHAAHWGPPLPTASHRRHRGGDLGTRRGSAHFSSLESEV
Chain of GluN1/GluN2D receptors (Q62645 28-1323, other chains not shown): as the sequence (Q62645 28-1323, stated change not applied, other chains not shown) above
Chain of GluN1/GluN2C^ΔCTD receptors (Q00961 20-842, stated change not applied, other chains not shown): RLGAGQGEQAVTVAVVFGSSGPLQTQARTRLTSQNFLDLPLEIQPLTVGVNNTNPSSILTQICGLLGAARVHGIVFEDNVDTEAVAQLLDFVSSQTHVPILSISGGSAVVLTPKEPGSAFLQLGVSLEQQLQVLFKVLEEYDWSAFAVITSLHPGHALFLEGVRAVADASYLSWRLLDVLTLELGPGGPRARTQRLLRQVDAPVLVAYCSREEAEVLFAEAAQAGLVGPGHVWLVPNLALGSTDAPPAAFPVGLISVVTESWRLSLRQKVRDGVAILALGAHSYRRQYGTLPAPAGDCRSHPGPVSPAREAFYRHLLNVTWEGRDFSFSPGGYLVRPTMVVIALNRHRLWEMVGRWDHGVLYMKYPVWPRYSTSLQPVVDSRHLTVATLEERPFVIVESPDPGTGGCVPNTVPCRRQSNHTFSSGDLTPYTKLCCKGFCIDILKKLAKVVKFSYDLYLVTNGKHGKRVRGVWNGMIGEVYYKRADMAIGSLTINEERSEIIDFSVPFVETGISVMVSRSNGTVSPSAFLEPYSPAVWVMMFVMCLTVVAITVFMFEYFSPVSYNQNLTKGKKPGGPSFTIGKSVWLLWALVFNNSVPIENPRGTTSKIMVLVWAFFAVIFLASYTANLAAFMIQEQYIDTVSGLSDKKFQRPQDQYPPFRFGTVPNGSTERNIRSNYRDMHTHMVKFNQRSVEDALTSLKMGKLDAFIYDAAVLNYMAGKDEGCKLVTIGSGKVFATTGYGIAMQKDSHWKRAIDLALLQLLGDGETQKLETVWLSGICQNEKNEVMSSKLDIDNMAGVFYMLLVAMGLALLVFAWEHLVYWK
Chain of GluN1/GluN2D^ΔCTD receptors (Rattus norvegicus, UniProt P35439+Q62645) (Q62645 28-869 limits assumed, stated change not applied, other chains not shown): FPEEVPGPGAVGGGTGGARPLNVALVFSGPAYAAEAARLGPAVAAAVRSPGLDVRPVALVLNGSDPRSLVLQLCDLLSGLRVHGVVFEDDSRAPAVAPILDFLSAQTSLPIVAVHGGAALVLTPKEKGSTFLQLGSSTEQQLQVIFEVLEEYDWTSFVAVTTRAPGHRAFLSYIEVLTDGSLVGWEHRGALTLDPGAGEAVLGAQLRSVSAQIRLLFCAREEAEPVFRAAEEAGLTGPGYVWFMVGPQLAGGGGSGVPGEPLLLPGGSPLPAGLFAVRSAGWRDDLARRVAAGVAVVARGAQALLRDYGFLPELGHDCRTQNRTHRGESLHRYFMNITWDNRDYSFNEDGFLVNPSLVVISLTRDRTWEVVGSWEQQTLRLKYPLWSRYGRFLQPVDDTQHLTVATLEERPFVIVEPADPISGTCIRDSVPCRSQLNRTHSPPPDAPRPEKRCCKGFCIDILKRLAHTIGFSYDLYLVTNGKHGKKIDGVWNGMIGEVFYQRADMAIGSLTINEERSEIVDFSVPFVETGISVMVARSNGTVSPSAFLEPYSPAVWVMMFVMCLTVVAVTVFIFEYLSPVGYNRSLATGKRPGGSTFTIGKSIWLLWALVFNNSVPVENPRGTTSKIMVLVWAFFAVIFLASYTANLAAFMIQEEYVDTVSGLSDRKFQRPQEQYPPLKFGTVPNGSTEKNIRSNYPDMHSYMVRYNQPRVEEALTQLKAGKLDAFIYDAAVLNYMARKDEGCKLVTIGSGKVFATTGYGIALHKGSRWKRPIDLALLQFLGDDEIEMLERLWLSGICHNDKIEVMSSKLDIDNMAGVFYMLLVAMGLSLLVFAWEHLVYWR
Chain of GluN1^ΔCTD/GluN2C receptors (Q00961 20-1237, stated change not applied, other chains not shown): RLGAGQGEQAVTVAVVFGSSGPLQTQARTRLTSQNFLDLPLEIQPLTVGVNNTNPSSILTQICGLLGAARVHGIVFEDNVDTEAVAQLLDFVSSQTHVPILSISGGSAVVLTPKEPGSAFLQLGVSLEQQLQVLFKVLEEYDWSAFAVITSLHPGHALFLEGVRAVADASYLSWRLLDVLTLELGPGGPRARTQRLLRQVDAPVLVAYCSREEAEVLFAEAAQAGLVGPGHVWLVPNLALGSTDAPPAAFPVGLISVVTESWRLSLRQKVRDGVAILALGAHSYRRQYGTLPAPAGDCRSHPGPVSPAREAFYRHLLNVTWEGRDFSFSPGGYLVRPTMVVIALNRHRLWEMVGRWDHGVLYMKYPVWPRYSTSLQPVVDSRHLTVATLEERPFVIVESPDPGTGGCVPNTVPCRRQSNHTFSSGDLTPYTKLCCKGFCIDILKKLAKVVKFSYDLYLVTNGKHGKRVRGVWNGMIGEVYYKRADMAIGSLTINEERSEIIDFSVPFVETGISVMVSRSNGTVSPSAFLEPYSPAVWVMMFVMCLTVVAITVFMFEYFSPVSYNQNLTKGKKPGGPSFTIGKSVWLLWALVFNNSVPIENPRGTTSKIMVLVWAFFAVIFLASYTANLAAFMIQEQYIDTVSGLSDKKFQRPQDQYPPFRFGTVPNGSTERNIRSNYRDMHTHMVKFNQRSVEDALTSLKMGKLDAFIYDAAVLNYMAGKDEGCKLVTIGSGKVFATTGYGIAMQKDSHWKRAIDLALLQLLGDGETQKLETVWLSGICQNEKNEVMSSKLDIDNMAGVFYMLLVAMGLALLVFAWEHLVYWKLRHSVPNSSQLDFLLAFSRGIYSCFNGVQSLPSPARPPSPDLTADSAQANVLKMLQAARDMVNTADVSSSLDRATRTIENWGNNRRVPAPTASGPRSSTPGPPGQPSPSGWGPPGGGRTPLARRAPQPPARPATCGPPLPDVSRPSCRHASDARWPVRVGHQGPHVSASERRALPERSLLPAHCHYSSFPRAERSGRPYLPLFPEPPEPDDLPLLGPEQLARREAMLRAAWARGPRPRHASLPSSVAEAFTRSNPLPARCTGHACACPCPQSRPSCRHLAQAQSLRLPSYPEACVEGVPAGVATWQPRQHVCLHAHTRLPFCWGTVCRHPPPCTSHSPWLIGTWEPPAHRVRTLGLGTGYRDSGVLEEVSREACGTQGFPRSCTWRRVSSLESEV
Chain of GluN1/GluN2C receptors (Q00961 20-1237, other chains not shown): as the sequence (Q00961 20-1237, stated change not applied, other chains not shown) above

CC(C)CCCc1ccc2cc(C(=O)O)ccc2c1 [UBP684]
change of GluN1-GFP fluorescence lifetime (movement of the GluN1 CTD) [1]: significant increase
effect of PKC activation by PMA on PAM activity (GluN1/GluN2A receptors; [11]): larger % potentiation
effect of PKA activation on % potentiation (GluN1/GluN2A receptors; [12]): unchanged
% potentiation of agonist response (GluN1/GluN2A receptors; 50 µM compound, H2O-injected control oocytes (Fig. 6A)): 47 ± 13%
% potentiation of agonist-evoked current (GluN1/GluN2A receptors; [13]): 24 ± 5%
% potentiation of agonist response (GluN1/GluN2A receptors; 50 µM compound, oocytes injected with 5 mM EGTA (Fig. 6A)): 9 ± 3%
% potentiation of agonist response (GluN1/GluN2A receptors; 50 µM compound, un-injected control oocytes (Fig. 6A)): 54 ± 5%
% potentiation of agonist-evoked current [2]: 74.4 ± 7.0%
% potentiation of agonist-evoked current [3]: 19 ± 7%
% potentiation of agonist-evoked current [4]: 23 ± 4%
reduction of potentiation by GluN2D CTD deletion compared to wildtype [5]: approximately 50%
% potentiation of agonist-evoked current [6]: 3 ± 2%
effect of PKC activation by PMA on PAM activity (GluN1/GluN2B receptors; [11]): larger % potentiation
effect of PKA activation on % potentiation (GluN1/GluN2B receptors; [12]): unchanged
% potentiation of agonist response (GluN1/GluN2B receptors; 50 µM compound, H2O-injected control oocytes (Fig. 6B)): 45 ± 5%
% potentiation of agonist-evoked current (GluN1/GluN2B receptors; [13]): 33 ± 4%
% potentiation of agonist response (GluN1/GluN2B receptors; 50 µM compound, oocytes injected with 5 mM EGTA (Fig. 6B)): 28 ± 2%
% potentiation of agonist response (GluN1/GluN2B receptors; 50 µM compound, un-injected control oocytes (Fig. 6B)): 48 ± 4%
% potentiation of agonist-evoked current [7]: 5 ± 3%
effect of EGTA injection on potentiation/modulation (GluN1/GluN2C receptors): no significant effect
effect of PKC activation by PMA on PAM activity ([8]; 2 µM PMA for 10 minutes, 50 µM UBP684, 100 µM PS (Fig. 7G, H)): increased
% potentiation of agonist-evoked current ([8]; 50 µM compound, 10 µM L-glutamate/10 µM glycine (Fig. 1C)): 27 ± 5%
reduction of potentiation by GluN2A CTD deletion compared to wildtype ([8]; 50 µM compound, compared to wildtype): approximately 50%
% inhibition of agonist-evoked current [9]: 20 ± 3%
effect of EGTA injection on potentiation/modulation (GluN1/GluN2D receptors): no significant effect
% potentiation of agonist-evoked current [10]: 44 ± 8%
